Legend:
[1] = Duration of action where maximum inhibition of LTB4 formation is achieved at 1 mg/kg iv; assay type: functional, organism-based; design: dose 1 mg/kg; details: Canis lupus familiaris
Method in brief: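 Beagle dogs (8–15 kg, fasted) given iv bolus in forearm in DMA/PEG 400 (25:75), 0.1 mL/kg. Blood at -1, 0, 0.08, 0.25, 0.5, 1, 3, 6, 9, 24 h; aliquots stimulated with A23187 100 μM + fMLP 10 μM final, 15 min, 37 °C; plasma LTB4 by RIA. DA taken graphically from maximum inhibition to 50%-of-maximum level.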

[2] = Duration of action where maximum inhibition of LTB4 formation is achieved at 10 mg/kg po; assay type: functional, organism-based; design: dose 10 mg/kg; details: Canis lupus familiaris
Method in brief: (§1)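 Beagle dogs (8–15 kg, fasted 16–18 h, water allowed) dosed by oral intubation as suspension in 3% cornstarch/0.33% Tween 80/5% PEG 400 in water, 5 mL/kg. Jugular blood at -1, 0, 0.25, 0.5, 1, 3, 6, 9, 24 h; 1-mL aliquots stimulated 15 min at 37 °C with A23187 100 μM plus fMLP 10 μM (final); plasma LTB4 by RIA. DA read graphically: time from maximum inhibition to 50% of maximum.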

[3] = target: T1, Polyunsaturated fatty acid 5-lipoxygenase (Homo sapiens) (UniProt P09917); assay: Ex vivo inhibition of LTB-4 determined by measurement of A-23187-stimulated LTB-4 production in dog blood at 1 mg/kg iv; assay type: functional, organism-based; design: dose 1 mg/kg
T1 sequence (whole entry): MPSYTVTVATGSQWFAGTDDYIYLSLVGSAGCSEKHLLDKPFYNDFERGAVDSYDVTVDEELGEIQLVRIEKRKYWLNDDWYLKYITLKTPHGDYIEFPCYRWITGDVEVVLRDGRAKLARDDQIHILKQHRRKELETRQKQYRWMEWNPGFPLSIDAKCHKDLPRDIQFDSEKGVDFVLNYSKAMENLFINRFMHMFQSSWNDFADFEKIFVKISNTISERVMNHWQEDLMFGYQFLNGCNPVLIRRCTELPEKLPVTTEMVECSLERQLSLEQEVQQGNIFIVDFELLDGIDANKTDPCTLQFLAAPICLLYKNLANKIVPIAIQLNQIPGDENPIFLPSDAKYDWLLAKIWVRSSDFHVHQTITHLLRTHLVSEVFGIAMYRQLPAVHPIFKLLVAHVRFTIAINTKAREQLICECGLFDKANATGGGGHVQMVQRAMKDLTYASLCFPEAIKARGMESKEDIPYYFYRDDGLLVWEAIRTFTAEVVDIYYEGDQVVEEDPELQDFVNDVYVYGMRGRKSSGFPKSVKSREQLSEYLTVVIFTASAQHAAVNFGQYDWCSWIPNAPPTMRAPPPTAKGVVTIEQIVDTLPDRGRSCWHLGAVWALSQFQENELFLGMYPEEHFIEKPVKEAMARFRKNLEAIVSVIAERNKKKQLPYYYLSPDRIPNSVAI
Method in brief: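 Beagles (8–15 kg, fasted 16–18 h) given iv forearm bolus in DMA/PEG 400 (25:75), 0.1 mL/kg. Jugular blood (serine/heparin) sampled -1 to 24 h; 1-mL aliquots stimulated with A23187 100 μM + fMLP 10 μM final for 15 min at 37 °C, one aliquot unstimulated. Plasma LTB4 by RIA; inhibition versus mean of -1 and 0 h predose values.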

[4] = system: Arachidonate 5-lipoxygenase (Canis lupus familiaris); assay: Ex vivo inhibition of LTB-4 determined by measurement of A-23187-stimulated LTB-4 production in dog blood at 10 mg/kg po; details: target entry is the homologue from another species
[5] = Duration of action is where maximum inhibition of LTB4 formation is achieved at 1 mg/kg po; assay type: functional, organism-based; design: dose 1 mg/kg; details: Canis lupus familiaris; method in brief: as §1
[6] = target: T1, Polyunsaturated fatty acid 5-lipoxygenase (Homo sapiens); assay: Ex vivo inhibition of LTB4 production by measurement of A-23187-stimulated LTB-4 production in dog blood at 1 mg/kg po.; assay type: functional, organism-based; design: dose 1 mg/kg; details: Canis lupus familiaris, target entry is the homologue from another species
Method in brief: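 Fasted beagles (8–15 kg) dosed orally by intubation, suspension in 3% cornstarch with 0.33% Tween 80 and 5% PEG 400, 5 mL/kg. Blood at -1, 0, 0.25–24 h stimulated ex vivo with A23187 100 μM + fMLP 10 μM final, 15 min, 37 °C; plasma LTB4 by RIA; percent inhibition relative to mean predose (-1, 0 h) values.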

[7] = system: Arachidonate 5-lipoxygenase (Canis lupus familiaris); assay: Ex vivo inhibition of LTB-4 determined by measurement of A-23187-stimulated LTB-4 production in dog blood at 3 mg/kg po; details: target entry is the homologue from another species
[8] = Duration of action where maximum inhibition of LTB4 formation is achieved at 1 mg/kg po; assay type: functional, organism-based; design: dose 1 mg/kg; details: Canis lupus familiaris; method in brief: as §1
[9] = Duration of action where maximum inhibition of LTB4 formation is achieved at 3 mg/kg po; assay type: functional, organism-based; design: dose 3 mg/kg; details: Canis lupus familiaris; method in brief: as §1
[10] = target: T2, Polyunsaturated fatty acid lipoxygenase ALOX12 (Homo sapiens, UniProt P18054); assay: Inhibitory concentration against human platelet 12-lipoxygenase; assay type: functional
T2 sequence (P18054 whole entry): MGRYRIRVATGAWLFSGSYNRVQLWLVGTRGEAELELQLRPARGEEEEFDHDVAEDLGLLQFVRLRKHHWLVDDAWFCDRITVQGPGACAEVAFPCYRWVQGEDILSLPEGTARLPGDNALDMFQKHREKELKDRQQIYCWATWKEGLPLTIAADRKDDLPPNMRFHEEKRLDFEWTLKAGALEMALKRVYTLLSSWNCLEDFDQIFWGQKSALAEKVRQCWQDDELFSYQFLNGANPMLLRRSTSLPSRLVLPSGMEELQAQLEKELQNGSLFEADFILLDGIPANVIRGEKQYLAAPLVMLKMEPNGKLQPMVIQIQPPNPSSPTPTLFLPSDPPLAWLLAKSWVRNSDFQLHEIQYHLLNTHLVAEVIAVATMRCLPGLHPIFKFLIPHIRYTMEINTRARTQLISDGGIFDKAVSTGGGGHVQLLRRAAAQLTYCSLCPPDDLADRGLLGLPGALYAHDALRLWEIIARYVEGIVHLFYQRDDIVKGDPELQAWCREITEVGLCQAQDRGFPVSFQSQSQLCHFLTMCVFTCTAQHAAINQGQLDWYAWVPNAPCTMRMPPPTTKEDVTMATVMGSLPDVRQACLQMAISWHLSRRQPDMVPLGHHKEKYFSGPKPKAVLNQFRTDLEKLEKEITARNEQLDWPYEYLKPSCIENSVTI
Method in brief: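 Cytoplasmic fraction of lysed human platelets, diluted to give 50% AA conversion, preincubated with inhibitor 5 min at 37 °C in 0.1 M Tris-HCl pH 8.0 with 1 mM glutathione and 10 μM indomethacin. 1-[14C]AA added, 15 min at 37 °C; 12-HETE separated by TLC and counted.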

[11] = target: T3, Prostaglandin G/H synthase (cyclooxygenase) (Ovis aries, UniProt P05979+P79208); assay: Inhibitory concentration against sheep seminal vesicle Prostaglandin G/H synthase; assay type: functional, tissue-based
T3 sequence (P05979 whole entry): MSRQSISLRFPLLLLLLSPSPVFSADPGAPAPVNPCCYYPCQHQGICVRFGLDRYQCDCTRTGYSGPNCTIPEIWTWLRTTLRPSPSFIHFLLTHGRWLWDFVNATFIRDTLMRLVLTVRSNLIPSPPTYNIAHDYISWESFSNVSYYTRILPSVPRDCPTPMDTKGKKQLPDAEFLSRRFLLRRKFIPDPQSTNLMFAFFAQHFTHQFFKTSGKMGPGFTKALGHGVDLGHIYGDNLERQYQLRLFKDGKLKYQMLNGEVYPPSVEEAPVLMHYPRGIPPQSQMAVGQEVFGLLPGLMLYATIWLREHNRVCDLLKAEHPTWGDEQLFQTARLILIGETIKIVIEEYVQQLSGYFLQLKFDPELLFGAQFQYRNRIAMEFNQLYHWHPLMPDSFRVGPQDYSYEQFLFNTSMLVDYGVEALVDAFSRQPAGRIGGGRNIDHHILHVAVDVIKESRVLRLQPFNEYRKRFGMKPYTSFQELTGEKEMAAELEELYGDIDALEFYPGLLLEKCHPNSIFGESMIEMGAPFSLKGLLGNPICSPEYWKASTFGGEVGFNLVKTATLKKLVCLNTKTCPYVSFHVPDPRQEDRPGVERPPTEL
T3 sequence (P79208 whole entry): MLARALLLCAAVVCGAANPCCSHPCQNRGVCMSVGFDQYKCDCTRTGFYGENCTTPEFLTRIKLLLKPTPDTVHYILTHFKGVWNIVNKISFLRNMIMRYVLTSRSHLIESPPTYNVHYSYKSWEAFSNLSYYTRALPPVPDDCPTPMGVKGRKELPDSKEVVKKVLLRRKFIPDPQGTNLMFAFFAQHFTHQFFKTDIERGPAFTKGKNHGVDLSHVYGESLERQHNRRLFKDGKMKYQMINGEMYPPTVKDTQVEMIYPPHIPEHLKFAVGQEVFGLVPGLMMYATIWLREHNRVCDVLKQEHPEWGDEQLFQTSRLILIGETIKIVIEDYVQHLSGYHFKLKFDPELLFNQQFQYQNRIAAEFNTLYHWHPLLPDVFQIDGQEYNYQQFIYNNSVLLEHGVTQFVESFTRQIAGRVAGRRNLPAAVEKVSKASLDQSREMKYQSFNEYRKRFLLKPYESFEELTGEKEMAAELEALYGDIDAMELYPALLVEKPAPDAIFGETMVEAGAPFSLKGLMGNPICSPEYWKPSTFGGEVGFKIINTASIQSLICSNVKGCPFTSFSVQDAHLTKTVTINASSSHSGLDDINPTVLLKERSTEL
Method in brief: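 Lyophilized sheep seminal vesicle microsomes as cyclooxygenase source; conversion of [14C]AA to PGE2 with compounds over a wide concentration range in 0.1 M Tris-HCl pH 8.4 (or 1% ethanol). PGs extracted into ethyl acetate, separated by TLC, PGE2 zones counted by scintillation.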

Compound	Duration [1] [h]	inhibition [3] [%]	inhibition [6] [%]	Duration [8] [h]	further results
NC(=O)N(O)CC1=Cc2cc(OCc3ccc(C(F)(F)F)cc3)ccc2OC1	3	82			Duration [2]: > 6 h; inhibition [4]: > 95%
NC(=O)N(O)CC1=Cc2cc(OCc3ccccc3)ccc2OC1	19	> 95	59		Duration [5]: 5 h; Duration [2]: > 6 h; inhibition [7]: > 95%; inhibition [4]: > 95%
CCCNC(=O)N(O)CC1=Cc2cc(Oc3ccccc3)ccc2OC1	8.1	> 95			
NC(=O)N(O)CC1=Cc2cc(-c3ccccc3)ccc2OC1			60	1	
NC(=O)N(O)CC1=Cc2cc(Oc3ccc(F)cc3)ccc2OC1		> 95	> 95		Duration [5]: 13 h
NC(=O)N(O)CC1=Cc2cc(Br)ccc2OC1					Duration [2]: 3.8 h; inhibition [4]: > 95%
CCCCCCOc1ccc2c(c1)C=C(CN(O)C(N)=O)CO2					Duration [9]: 2.2 h; inhibition [7]: 60%
CCNC(=O)N(O)CC1=Cc2cc(Oc3ccccc3)ccc2OC1	5.1	> 95	60	3.8	
CNC(=O)N(O)CC1=Cc2cc(Oc3ccccc3)ccc2OC1	8.4	> 95	> 95	11	
CC1Oc2ccc(Oc3ccccc3)cc2C=C1CN(O)C(N)=O (stereo not drawn)	5	> 95	> 95	9	
NC(=O)N(O)CC1=Cc2cc(Oc3ccccc3)ccc2OC1		> 95	> 95		IC50 [10]: 0.64 µM; Duration [5]: 14 h; Duration [9]: 35 h
C=CCNC(=O)N(O)CC1=Cc2cc(Oc3ccccc3)ccc2OC1			80		Duration [5]: 4.2 h
COc1ccc2c(c1)C=C(CN(O)C(N)=O)CO2	1.2				Duration [2]: > 6 h
NC(=O)N(O)CC1COc2ccc(Oc3ccccc3)cc2C1 (stereo not drawn)	7.4	> 95	> 95	4.8	
CNC(=O)N(O)CC1=Cc2cc(Oc3ccc(F)cc3)ccc2OC1	20	> 95	> 95		IC50 [10]: 0.41 µM; Duration [5]: 15 h; Duration [9]: 42 h; IC50 [11]: > 100 µM
CC1(C)Oc2ccc(Oc3ccccc3)cc2C=C1CN(O)C(N)=O			65	2.6	
CC(c1cc2ccccc2s1)N(O)C(N)=O (stereo not drawn) [ZILEUTON]					IC50 [10]: 55 µM
CC1Oc2ccc(OCc3ccccc3)cc2C=C1CN(O)C(N)=O (stereo not drawn)			91	2.8	
NC(=O)N(O)CC1=Cc2cc(OCCCc3ccccc3)ccc2OC1			> 90	4	Duration [9]: > 6 h; inhibition [7]: > 95%

Source: ChEMBL document CHEMBL1127079, “Substituted chromenes as potent, orally active 5-lipoxygenase inhibitors” (J Med Chem, 1993)
